Screening data deposited in PubChem by several laboratories.
The list is not random: actives were taken first. Their share in the collection is about 9.6%.
HCT116 PTEN-null – PTEN-deleted cell growth suppression; HCT116 PTEN-null viability, CellTiter-Glo, 60 h; hits give low values; 140,000 tested, 1.2% active; viability, % at 10 µM;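 active = viability at or below a set limit, 4 SD under the median of all tested compounds, cut at about 3.7% in these data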;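 note: PTEN knockout HCT116 line with beta catenin targeted HCT116 as companion control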
bCat KO growth – beta-catenin-lacking colon tumor cell growth suppression; HCT116 beta-catenin knockout viability, CellTiter-Glo, 60 h; hits give low values; viability, % at 10 µM; 140,000 tested, 1.5% active;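 active = viability at or under a set limit, the compound median less 4 SD, cut at about 6% in these data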;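 note: 0% = Hyamine 1622 control at 20 µM and 100% = untreated cell control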
TNAP act hiacc – activators of human TNAP at high phosphate acceptor concentration; purified TNAP, CDP-star luminescence, 1 M DEA, 30 min; hits give high values; 0 = EDTA background, 1 = DMSO-only activity; AID 1136; P05186; activation factor at 20 µM; 200,000 tested, under 10 active;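 active = activation factor at least 2 at 20 µM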
Target sequence (P05186 whole entry, looked up): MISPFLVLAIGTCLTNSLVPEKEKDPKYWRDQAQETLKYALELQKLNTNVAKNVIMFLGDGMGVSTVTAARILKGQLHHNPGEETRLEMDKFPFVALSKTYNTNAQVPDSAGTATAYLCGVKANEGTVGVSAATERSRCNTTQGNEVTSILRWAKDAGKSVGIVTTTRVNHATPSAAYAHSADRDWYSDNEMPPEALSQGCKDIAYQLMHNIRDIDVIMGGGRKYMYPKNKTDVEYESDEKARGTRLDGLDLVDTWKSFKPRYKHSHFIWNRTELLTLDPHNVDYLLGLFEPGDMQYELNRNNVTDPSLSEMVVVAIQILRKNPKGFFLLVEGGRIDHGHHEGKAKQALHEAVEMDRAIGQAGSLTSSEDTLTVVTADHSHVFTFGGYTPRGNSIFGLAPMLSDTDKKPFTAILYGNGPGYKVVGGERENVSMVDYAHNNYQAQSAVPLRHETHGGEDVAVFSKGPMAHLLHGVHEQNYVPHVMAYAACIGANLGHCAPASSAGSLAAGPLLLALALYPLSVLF
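Control set: EDTA negative control, DMSO positive control / Assay system: human TNAP / Quantity: TNAP 1/800 final / Evaluation: TNAP activation factor scaled between EDTA and DMSO control wells / Measured by: luminescent substrate turnover signal / Compound dosing: one dose, 20 µM / Times: 30 min enzyme reaction at room temperature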
TNAP inh hi DEA – blocks human TNAP under high phosphate acceptor concentration; P05186; purified TNAP, CDP-star luminescence, 1 M DEA; inhibition, % at 20 µM; 200,000 tested, 0.03% active; AID 1135;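 active = over 50% inhibition of tissue-nonspecific alkaline phosphatase at 20 µM in the single-dose screen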;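 note: plate controls were DMSO wells for no effect and EDTA-quenched wells as full inhibition for full effect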
L major viab – Leishmania major promastigote growth inhibition; Leishmania major promastigotes, resazurin fluorescence viability; inhibition, % at 10 µM; 200,000 tested, 9% active; AID 1063; in the data active = inhibition above about 50%;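 note: promastigotes grown with compound for 44 hours at 28 °C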
TNAP inh no acc – blocks human TNAP activity with no phosphate acceptor present. P05186. purified TNAP, CDP-star luminescence, 30 min. inhibition, % at 20 µM. 200,000 tested, 0.26% active. AID 1012;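 active = tissue-nonspecific alkaline phosphatase inhibition above about 50% at 20 µM in the single-dose screen, limit read from the data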;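 note: 0% = DMSO negative control and 100% = EDTA positive control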
* hit, by the source's call.

Screening O=c1oc2ccccc2c2c1C(c1ccc(Cl)cc1)Nc1ccc3ccccc3c1-2 (centres undefined) returned HCT116 PTEN-null 76, bCat KO growth 73, TNAP act hiacc 1, TNAP inh hi DEA -1, L major viab 87* and TNAP inh no acc -12.
`N#CC1=C(N)NC(SCC(=O)c2ccc(Br)cc2)=C(C#N)C12CCCCC2` gave HCT116 PTEN-null 11, bCat KO growth 13, TNAP act hiacc 1, TNAP inh hi DEA 4, L major viab 100* and TNAP inh no acc 0.
For O=C(c1ccc2c3c(cccc13)CC2)C1CCCN(Cc2ccc(OCCO)cc2)C1 (centres undefined) the results were TNAP act hiacc 1, TNAP inh hi DEA -3, L major viab 88* and TNAP inh no acc -4.
C[C@@H]1O[C@@H](Oc2c(-c3cc(O)c(O)c(O)c3)oc3cc(O)cc(O)c3c2=O)[C@H](O)[C@H](O)[C@H]1O was read as HCT116 PTEN-null 82, bCat KO growth 66, TNAP act hiacc 0.9, TNAP inh hi DEA 12, L major viab -10 and TNAP inh no acc 52*.
Screening O=[N+]([O-])c1ccc(-n2nnnc2-c2ccccc2)cc1 returned TNAP act hiacc 1, TNAP inh hi DEA -1, L major viab 7 and TNAP inh no acc -7.
Cc1cc(C)c(OCC(=O)Nc2ccc3c(c2)OCO3)cc1C was read as HCT116 PTEN-null 95, bCat KO growth 110, TNAP act hiacc 1.1, TNAP inh hi DEA -5, L major viab 80* and TNAP inh no acc -5.
`CC1(C)C2CCC1(CS(=O)(=O)Nc1ccc(S(=O)(=O)N3CCCC3)cc1)C(=O)C2` (centres undefined) gave HCT116 PTEN-null 106, bCat KO growth 83, TNAP act hiacc 1, TNAP inh hi DEA -2, L major viab 50* and TNAP inh no acc -5.
For Cc1ccccc1NC(=S)N=Nc1c(O)n(C)c2ccc(S(=O)(=O)N3CCOCC3)cc12 the results were HCT116 PTEN-null 13, bCat KO growth 17, TNAP act hiacc 0.8, TNAP inh hi DEA 22, L major viab -4 and TNAP inh no acc 24.
N#CCSc1nc2cc(C(=O)N3CCCC3)ccc2c(=O)n1Cc1ccccc1 was read as HCT116 PTEN-null 78, bCat KO growth 93, TNAP act hiacc 1, TNAP inh hi DEA -2, L major viab 12 and TNAP inh no acc -10.
`COCCNC(=O)/C(C#N)=C/c1ccc(OCC(=O)NC2CCCCC2)cc1` gave TNAP act hiacc 1.1, TNAP inh hi DEA -6, L major viab 7 and TNAP inh no acc -14.
Cc1cccc(N(Cc2ccccc2)C(=O)CCl)c1 was read as TNAP act hiacc 1, TNAP inh hi DEA -4, L major viab 81* and TNAP inh no acc -8.
`CC(C)n1c(SCC(=O)N2c3ccccc3CCc3ccccc32)nc2c1c(=O)n(C)c(=O)n2C` gave L major viab 5.
For CCO[C@@H]1OC(C(=O)NCc2ccccc2)=C[C@H](C2CC2)[C@H]1CCCO the results were TNAP act hiacc 1, TNAP inh hi DEA -2, L major viab 0 and TNAP inh no acc -6.
For C=CCN(CC=C)CCOc1cccc(Oc2ccccc2)c1 the results were TNAP act hiacc 1.1, TNAP inh hi DEA -11, L major viab 97* and TNAP inh no acc -16.
For CCN1C(=O)/C(=C/C=C2/Sc3ccc4ccccc4c3N2CCO)SC1=S the results were HCT116 PTEN-null 89, bCat KO growth 80, TNAP act hiacc 0.6, TNAP inh hi DEA 40, L major viab 65* and TNAP inh no acc 2.
For COc1cc(C(=O)Nc2c(C)cc(C)cc2C)c(Br)c(OC)c1OC the results were TNAP act hiacc 1.1, TNAP inh hi DEA -6, L major viab 4 and TNAP inh no acc -7.
For Cc1ccc(NC(=O)C2(C)Cc3ccccc3C(=O)O2)cc1 (centres undefined) the results were TNAP act hiacc 1, TNAP inh hi DEA 1, L major viab -5 and TNAP inh no acc -3.
CCC(C)(C)n1nnnc1C(c1ccc(C)cc1)N1CCC(C)CC1 (centres undefined) was read as HCT116 PTEN-null 69, bCat KO growth 63, TNAP act hiacc 1, TNAP inh hi DEA 0, L major viab 62* and TNAP inh no acc -7.
CC(=O)Nc1ccc(CN2CCN(C3CCCCC3)C(CCO)C2)cc1 (centres undefined) was read as TNAP act hiacc 1, TNAP inh hi DEA -4, L major viab -3 and TNAP inh no acc -6.
OC(COCc1ccccc1)CN1CCN(c2ccccc2F)CC1 (centres undefined) was read as HCT116 PTEN-null 88, bCat KO growth 97, TNAP act hiacc 1.1, TNAP inh hi DEA -6, L major viab 52* and TNAP inh no acc -9.
For Cc1cccc(N=N/C(=C\O)C(=O)c2cccs2)c1 the results were TNAP act hiacc 0.8, TNAP inh hi DEA 15, L major viab 76* and TNAP inh no acc 7.
`Cc1c(C#N)c(N=CN(C)C)c(C(=O)c2ccc(Br)cc2)n1-c1ccccc1` gave HCT116 PTEN-null 83, bCat KO growth 90, TNAP act hiacc 1.1, TNAP inh hi DEA -5, L major viab 100* and TNAP inh no acc 23.
CCOC(=O)c1c(C)oc2ccc(NS(=O)(=O)c3ccc4c5c(cccc35)C(=O)N4)cc12 was read as HCT116 PTEN-null 95, bCat KO growth 94, TNAP act hiacc 1, TNAP inh hi DEA 0, L major viab 91* and TNAP inh no acc -5.
`CCCCN(CC)CCNC(=O)CN1C(=O)COc2ccc(S(=O)(=O)N3CCCC3)cc21` gave HCT116 PTEN-null 97, bCat KO growth 101, TNAP act hiacc 1, TNAP inh hi DEA -4, L major viab 43 and TNAP inh no acc 5.
`O=C1CC(/C=C/c2ccc(Cl)cc2)=Nc2ccccc2N1` gave TNAP act hiacc 1, TNAP inh hi DEA -4, L major viab 81* and TNAP inh no acc -8.
For CCO[C@@H]1OC(C(=O)N2CCN(Cc3ccc4c(c3)OCO4)CC2)=C[C@H](c2ccc3c(c2)OCO3)[C@H]1CCCO the results were TNAP act hiacc 1.1, TNAP inh hi DEA -8, L major viab -1 and TNAP inh no acc -9.
`O=C(NN1C(=O)C2C3c4ccccc4C(c4ccccc43)C2C1=O)c1ccc(Cl)cc1` (centres undefined) gave HCT116 PTEN-null 98, bCat KO growth 79, TNAP act hiacc 1, TNAP inh hi DEA -2, L major viab 72* and TNAP inh no acc -2.
O=C(CN1CCN(CCOCCO)CC1)N1c2ccccc2Sc2ccc(Cl)cc21 was read as HCT116 PTEN-null 89, bCat KO growth 93, TNAP act hiacc 1, TNAP inh hi DEA -3, L major viab 19 and TNAP inh no acc -12.
